# Measured values: ChEMBL document CHEMBL2429829, “Inhibitors of the aminoglycoside 6'-N-acetyltransferase type Ib [AAC(6')-Ib] identified by in silico molecular docking” (Bioorg Med Chem Lett, 2013)
# Experiment: Inhibition of aminoglycoside 6'-N-acetyltransferase Ib (unknown origin)-mediated acetylation expressed in Escherichia coli using kanamycin A and acetyl CoA as substrate at 100 uM preincubated for 10 mins followed by enzyme addition by spectrophotometric analysis relative to control
# In short: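 Enzyme: thioredoxin-fused AAC(6′)-Ib, arabinose-induced in E. coli, partially purified by DEAE ion exchange. Reaction: 20 mM Tris pH 7.5, 0.2 mM DTNB, 50 μM acetyl CoA, 18 μM kanamycin A, compound at 100 μM in 10% DMSO. Mix held 10 min at room temperature before enzyme added. CoA–SH release read at 412 nm. Percent inhibition from initial velocities versus no-compound reactions; mean of three experiments.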
row,Compound,inhibition [%]
1,O=C(c1ccc2c3c(cccc13)CC2)[C@H]1CCCN(C(=O)c2cn3ccccc3n2)C1,0
2,O=C1[C@@H]2[C@H](C(=O)N1/N=C/c1ccccc1OCc1ccc(Cl)cc1)[C@@H]1C=C[C@H]2C1,12
3,O=C(c1ccc2nc(C3CC3)oc2c1)N1CCC(CCc2ccccc2)CC1,0
4,CC(C)(C)NC(=O)c1cccc(NC(=O)c2ccc3c(c2)C(=O)N(Cc2ccncc2)C3=O)c1,0
5,Brc1ccc2nc(Nc3cccc4ccccc34)nc(-c3ccccc3)c2c1,0
6,O=C(/C=C/c1cccc2ccccc12)N1CCN(CCN2C(=O)c3cccc4cccc(c34)C2=O)CC1,0
7,O=C(CSc1nc2ccccc2c(=O)n1Cc1ccccc1)c1cc2ccccc2o1,0
8,Cn1c(SCC(=O)Nc2cccc3ccccc23)nnc1-c1ccc(F)cc1,0
9,Cc1ccc2c(c1)CCCN2C(=O)c1cc(-c2ccc3c(c2)OCO3)nc2ccccc12,10
10,Cc1ccc(C(=O)COc2cccc(N3C(=O)[C@@H]4[C@H]5CC[C@H](C5)[C@@H]4C3=O)c2)cc1C,0
11,O=C1C(=Cc2ccc(-c3ccccc3[N+](=O)[O-])o2)C(=O)N(c2ccccc2)C(=S)N1c1ccccc1,0
12,O=C1NCCN(Cc2cccc(F)c2F)[C@H]1CC(=O)N1CCc2c([nH]c3ccccc23)C1,0
13,O=C1c2cccc3cccc(c23)C(=O)N1CCCc1nc2sc3c(c2c(=O)[nH]1)CCCC3,0
14,CCc1ccc(-c2nc3ccccc3c(C(=O)Nc3ccc(C(=O)N4CCCC4)cc3)c2C)cc1,0
15,CN1C(=O)c2ccc(NC(=O)[C@H]3CC(=O)N(c4ccccc4)C3)cc2C1=O,0
16,O=C1C(=Cc2ccc(-c3ccc(Cl)cc3[N+](=O)[O-])o2)C(=O)N(c2ccccc2)C(=S)N1c1ccccc1,0
17,Cc1ccc2nc(NC(=S)NC(=O)c3oc4ccccc4c3C)sc2c1,0
18,Cc1cccc(C)c1NC(=O)C(Cc1c[nH]c2ccccc12)NC(=O)Oc1ccccc1 (configuration not stated),0
19,Cc1ccc(S(=O)(=O)Nc2cc3c(c4ccccc24)O[C@]2(C3)N(C)c3ccccc3C2(C)C)c(C)c1,0
20,Cc1ccc(N2C(=O)NC(=O)/C(=C\c3ccc(-c4ccccc4C(=O)O)o3)C2=O)cc1,0
21,O=C(c1cc(-c2ccc3c(c2)OCO3)nc2ccccc12)N1CCN(c2ccccc2F)CC1,0
22,O=C1C(=Cc2ccc(-c3ccccc3Cl)o2)C(=O)N(c2ccccc2)C(=S)N1c1ccccc1,0
23,O=C(Nc1nccs1)c1cccc(N2C(=O)c3cccc4c([N+](=O)[O-])ccc(c34)C2=O)c1,0

row,Compound,inhibition [%]
1,O=C(OCc1ccc(S(=O)(=O)c2ccccc2)cc1)c1ccc2c(c1)-c1ccccc1C2=O,0
2,O=C1NC(=O)N(c2ccc3c(c2)OCO3)C(=O)/C1=C/c1ccc(-c2ccc(F)cc2)o1,0
3,Cc1ccc(S(=O)(=O)Nc2c3ccccc3c(O)c3c4c(oc23)CC(C)(C)CC4=O)cc1,0
4,Cc1c(C(=O)Nc2ccc3c(c2)Cc2ccccc2-3)cccc1[N+](=O)[O-],0
5,CC[C@H](C1=NN2C(=N)/C(=C\c3ccc(-c4cccc(C(=O)O)c4)o3)C(=O)N=C2S1)c1ccccc1,0
6,S=C(N/N=C1/CCCc2c1[nH]c1ccc(C3CCCCC3)cc21)Nc1ccccc1,0
7,O=C(NC1CCCc2c1cnn2-c1ccccc1F)c1ccc(-n2ccnc2)cc1 (configuration not stated),15
8,O=C1NC(=S)N(c2ccccc2)C(=O)/C1=C/c1ccc(OCc2ccccc2)cc1,0
9,O=c1[nH]c(-c2cccc(OCc3ccccc3)c2)nc2sc3c(c12)CCCC3,0
10,Cc1ccc(C(=O)O)cc1NC(=S)NC(=O)c1cccc2c(Br)cccc12,0
11,O=C(CSc1nnnn1-c1ccccc1)Nc1ccc(-c2ccc([N+](=O)[O-])cc2)cc1,0
12,O=C(NC(=S)Nc1ccc2c3c(oc2c1)CCCC3)c1ccc2c(c1)OCO2,0
13,Cc1ccc(NC(=O)COc2ccc3c4c(c(=O)oc3c2)CCCCC4)cc1,0
14,Cc1ncc(CNC2CCCc3nc(-c4ccccc4)ncc32)n1C (configuration not stated),0
15,N#Cc1cccc(Oc2ccc(-c3nc4ccccc4nc3-c3ccccc3)cc2)c1C#N,0
16,O=C(c1cccc([N+](=O)[O-])c1)c1ccc2c(c1)C(=O)N(c1cccc(-c3nc4ccccc4o3)c1)C2=O,0
17,O=C(O)c1ccc2c(c1Nc1cccc3c1C(=O)c1ccccc1C3=O)C(=O)c1ccccc1C2=O,0
18,O=C(c1ccc(N2CCCCC2)cc1)N1CCC2c3ccccc3NC2[C@@H]1c1ccccn1 (some centres not stated),0
19,COc1cc(/C=C2\C(=O)NC(=S)N(c3ccccc3)C2=O)ccc1OCc1ccc(C(=O)O)cc1,0
20,COc1cccc(Nc2nc(C3(C)CC4(CC(C)OC4=O)C(=O)O3)cs2)c1 (configuration not stated),0
21,CCc1cc(Br)ccc1N1C(=O)[C@H]2C3c4ccccc4C(c4ccccc43)[C@@H]2C1=O,0
22,CC(C)(NC(=O)CCn1ccc(=O)[nH]c1=O)c1cccc2ccccc12,0
23,O=C(Nc1ccc(Oc2cccnc2)cc1)[C@@H]1CCCCN1Cc1ccc2c(c1)CCO2,0

row,Compound,inhibition [%]
1,O=C(NCc1ccc(-c2nc3ccccc3o2)cc1)c1cccc(-c2cc3ccccc3oc2=O)c1,0
2,O=C(Nc1ccccc1)c1ccccc1/N=C/c1ccc(/C=N/c2ccccc2C(=O)Nc2ccccc2)cc1,0
3,O=C1C[C@H](c2ccc3cccc(O)c3n2)c2ccc(N3CCOC3=O)cc2N1,0
4,Cc1ccc(-c2nnn(CC(=O)Nc3ccc4c(c3)OCCO4)n2)cc1,0
5,O=C1C(=Cc2ccco2)C(=O)N(c2ccccc2)C(=O)N1c1ccccc1,0
6,c1ccc2oc(-c3nn4c(-c5ccncc5)nnc4s3)cc2c1,0
7,Cn1c(COc2nnc(-c3ccccc3)c3ccccc23)nc2ccccc21,0
8,O=C(c1cc(-c2ccccc2Cl)nc2ccccc12)N1CCN(Cc2ccc3c(c2)OCO3)CC1,0
9,COC(=O)c1ccc(N2C(=O)NC(=O)/C(=C\c3ccccc3OCc3ccc(C(=O)O)cc3)C2=O)cc1,0
10,Cc1nn(Cc2ccc(F)cc2)c(C)c1NC(=O)c1cc(-c2ccc(F)cc2)on1,0
11,O=C1NC(=O)N(c2ccc(F)cc2)C(=O)/C1=C/c1cc(Cl)ccc1OCc1ccc(C(=O)O)cc1,0
12,Cc1ccc2nc(C)cc(C(=O)OCC(=O)c3ccc(-c4ccccc4)cc3)c2c1,0
13,O=C1NC(=O)N(c2ccccc2)C(=O)/C1=C/c1cc(Cl)ccc1OCc1ccc(C(=O)O)cc1,0
14,Cc1c(O)cccc1C(=O)N1CCC[C@@H]1c1nc(-c2ccccc2)no1,0
15,Cc1nc(N/N=C/c2ccc(OC(=O)c3cccnc3)cc2)c2c3c(sc2n1)CCCC3,0
16,COc1ccc(F)cc1C(=O)C1CCCN(C(=O)c2ccc(Cn3cnnn3)cc2)C1 (configuration not stated),0
17,Cc1ccnc(Nc2nc(-c3ccc4ccccc4c3)cs2)c1,0
18,Cc1ccc2nc(-c3ccc(Cl)c(NC(=S)NC(=O)c4ccccc4C)c3)oc2c1,0
19,NC(=O)c1c(NC(=O)c2cc(-c3ccc4c(c3)OCO4)nc3ccccc23)sc2c1CCCCCC2,0
20,Cc1ccc(-c2csc(NC(=S)NC(=O)c3ccccc3Br)n2)cc1,0
21,Cc1ccccc1Nc1nnc(-c2ccc(C(=O)NCCO)cc2)c2ccccc12,0
